Values joined by “and” are separate entries in the source; they are usually repeats but may differ in a detail not shown here. Identical values can stand only once.
Tested on: U2OS
Test: Multiplex assay against U2OS
Assay type: toxicity, cell-based
Conditions: human, number of replicates 2
Procedure, shortened: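 Per cents of healthy-nucleus cells form the tubulin, mitochondrial-mass and membrane-permeability phenotype values. Live cells were stained at seeding with Hoechst33342, BioTracker Green Microtubule Cytoskeleton Dye, MitoTracker Red and Annexin V Alexa Fluor 680. After compound addition they were imaged on a CQ1 microscope at 37°C and 5% CO2, and CellPathfinder machine-learning gating split them into Hoechst high-intensity objects or normal cells, normal cells into healthy, pyknosed or fragmented nuclei, and pyknosed cells into mitotic or apoptotic.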

[1] = 12 h, 1 µM, compound concentration 1 uM
[2] = 12 h, 10 µM, compound concentration 10 uM
[3] = 24 h, 1 µM, compound concentration 1 uM
[4] = 24 h, 10 µM, compound concentration 10 uM
[5] = 48 h, 1 µM, compound concentration 1 uM
[6] = 48 h, 10 µM, compound concentration 10 uM

SMILES: COc1cc(C(=O)NC2CCN(C)CC2)ccc1Nc1ncc(C(F)(F)F)c(NCc2ccc(C)cc2N(C)S(C)(=O)=O)n1.O=CO.O=CO
- Population Apoptotic (%) [1]: 50% and 69%
- Population Fragmented Nuclei (%) [1]: 6% and 5%
- Population Healthy Nuclei (%) [1]: 81% and 80%
- Population Hoechst High Intensity Objects (%) [1]: 0%
- Population Membrane Permeable-Phenotype (%) [1]: 7% and 20%
- Population Mitotic Cells (%) [1]: 50% and 30%
- Population Normal (%) [1]: 100%
- Population Pyknosed Nuclei (%) [1]: 12% and 14%
- Population Tubulin-Different-Phenotype (%) [1]: 38% and 40%
- Population Apoptotic (%) [2]: 66% and 81%
- Population Healthy Nuclei (%) [2]: 25%
- Population Hoechst High Intensity Objects (%) [2]: 1% and 3%
- Population Membrane Permeable-Phenotype (%) [2]: 38% and 48%
- Population Mitochondria Different-Phenotype (%) [2]: 84% and 69%
- Population Mitotic Cells (%) [2]: 33% and 18%
- Population Normal (%) [2]: 98% and 96%
- Population Pyknosed Nuclei (%) [2]: 47% and 66%
- Population Tubulin-Different-Phenotype (%) [2]: 100% and 96%
- Population Apoptotic (%) [3]: 42% and 74%
- Population Fragmented Nuclei (%) [3]: 4% and 5%
- Population Healthy Nuclei (%) [3]: 74% and 79%
- Population Hoechst High Intensity Objects (%) [3]: 0%
- Population Membrane Permeable-Phenotype (%) [3]: 4% and 8%
- Population Mitochondria Different-Phenotype (%) [3]: 30% and 36%
- Population Mitotic Cells (%) [3]: 57% and 25%
- Population Normal (%) [3]: 100%
- Population Pyknosed Nuclei (%) [3]: 21% and 15%
- Population Tubulin-Different-Phenotype (%) [3]: 26% and 35%
- Population Apoptotic (%) [4]: 96% and 93%
- Population Healthy Nuclei (%) [4]: 6% and 7%
- Population Hoechst High Intensity Objects (%) [4]: 3% and 5%
- Population Membrane Permeable-Phenotype (%) [4]: 75% and 80%
- Population Mitochondria Different-Phenotype (%) [4]: 100% and 86%
- Population Mitotic Cells (%) [4]: 4% and 6%
- Population Normal (%) [4]: 96% and 94%
- Population Pyknosed Nuclei (%) [4]: 43% and 78%
- Population Tubulin-Different-Phenotype (%) [4]: 100% and 93%
- Population Apoptotic (%) [5]: 64% and 83%
- Population Fragmented Nuclei (%) [5]: 12% and 4%
- Population Healthy Nuclei (%) [5]: 50% and 68%
- Population Hoechst High Intensity Objects (%) [5]: 1% and 0%
- Population Membrane Permeable-Phenotype (%) [5]: 6% and 7%
- Population Mitochondria Different-Phenotype (%) [5]: 20% and 28%
- Population Mitotic Cells (%) [5]: 35% and 16%
- Population Normal (%) [5]: 98% and 99%
- Population Pyknosed Nuclei (%) [5]: 37% and 26%
- Population Tubulin-Different-Phenotype (%) [5]: 24% and 46%
- Population Apoptotic (%) [6]: 92%
- Population Healthy Nuclei (%) [6]: 5% and 9%
- Population Hoechst High Intensity Objects (%) [6]: 0% and 3%
- Population Membrane Permeable-Phenotype (%) [6]: 100% and 73%
- Population Mitochondria Different-Phenotype (%) [6]: 66% and 73%
- Population Mitotic Cells (%) [6]: 7%
- Population Normal (%) [6]: 100% and 96%
- Population Pyknosed Nuclei (%) [6]: 49% and 76%
- Population Tubulin-Different-Phenotype (%) [6]: 100%

SMILES: Cc1ccc(C(=O)Nc2cc(N3CCN(C)CC3)cc(C(F)(F)F)c2)cc1-n1cc(-c2cnn(C)c2C)nn1.Cl
- Population Apoptotic (%) [1]: 25% and 60%
- Population Healthy Nuclei (%) [1]: 70% and 79%
- Population Hoechst High Intensity Objects (%) [1]: 0%
- Population Membrane Permeable-Phenotype (%) [1]: 12% and 17%
- Population Mitotic Cells (%) [1]: 75% and 39%
- Population Normal (%) [1]: 100%
- Population Pyknosed Nuclei (%) [1]: 8% and 17%
- Population Tubulin-Different-Phenotype (%) [1]: 69% and 29%
- Population Apoptotic (%) [2]: 60% and 83%
- Population Healthy Nuclei (%) [2]: 69% and 51%
- Population Hoechst High Intensity Objects (%) [2]: 0%
- Population Membrane Permeable-Phenotype (%) [2]: 28% and 37%
- Population Mitochondria Different-Phenotype (%) [2]: 42% and 62%
- Population Mitotic Cells (%) [2]: 39% and 16%
- Population Normal (%) [2]: 100%
- Population Pyknosed Nuclei (%) [2]: 24% and 19%
- Population Tubulin-Different-Phenotype (%) [2]: 86% and 87%
- Population Apoptotic (%) [3]: 31% and 70%
- Population Healthy Nuclei (%) [3]: 55% and 73%
- Population Hoechst High Intensity Objects (%) [3]: 0%
- Population Membrane Permeable-Phenotype (%) [3]: 0% and 9%
- Population Mitotic Cells (%) [3]: 68% and 29%
- Population Normal (%) [3]: 100%
- Population Pyknosed Nuclei (%) [3]: 27% and 24%
- Population Tubulin-Different-Phenotype (%) [3]: 68% and 44%
- Total Cell Count [3]: 69 and 193
- Population Apoptotic (%) [4]: 85%
- Population Fragmented Nuclei (%) [4]: 28% and 10%
- Population Healthy Nuclei (%) [4]: 46% and 50%
- Population Hoechst High Intensity Objects (%) [4]: 3% and 0%
- Population Membrane Permeable-Phenotype (%) [4]: 23% and 42%
- Population Mitochondria Different-Phenotype (%) [4]: 38% and 55%
- Population Mitotic Cells (%) [4]: 14%
- Population Normal (%) [4]: 96% and 99%
- Population Pyknosed Nuclei (%) [4]: 25% and 38%
- Population Tubulin-Different-Phenotype (%) [4]: 69% and 89%
- Population Apoptotic (%) [5]: 69% and 75%
- Population Fragmented Nuclei (%) [5]: 9% and 3%
- Population Healthy Nuclei (%) [5]: 65% and 72%
- Population Hoechst High Intensity Objects (%) [5]: 0%
- Population Membrane Permeable-Phenotype (%) [5]: 4% and 8%
- Population Mitotic Cells (%) [5]: 30% and 24%
- Population Normal (%) [5]: 100% and 99%
- Population Pyknosed Nuclei (%) [5]: 24%
- Population Tubulin-Different-Phenotype (%) [5]: 72% and 41%
- Population Apoptotic (%) [6]: 92% and 100%
- Population Healthy Nuclei (%) [6]: 21% and 26%
- Population Hoechst High Intensity Objects (%) [6]: 0%
- Population Membrane Permeable-Phenotype (%) [6]: 52% and 22%
- Population Mitochondria Different-Phenotype (%) [6]: 63% and 55%
- Population Mitotic Cells (%) [6]: 7% and 0%
- Population Normal (%) [6]: 99% and 100%
- Population Pyknosed Nuclei (%) [6]: 67% and 38%
- Population Tubulin-Different-Phenotype (%) [6]: 86% and 66%
